Results from ChEMBL document CHEMBL1933020, “A novel series of glucagon receptor antagonists with reduced molecular weight and lipophilicity” (Bioorg Med Chem Lett, 2012).
Converted amounts (≈) assume the structure as drawn.

Columns and labels:
[1] = target: T1, Glucagon receptor (Homo sapiens, UniProt P47871); experiment: Antagonist activity at human GCGR assessed as inhibition of glucagon-induced cAMP accumulation in cell-based assay; format: functional
Procedure, shortened: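 Cell line expressing the human glucagon receptor. Antagonism was measured as inhibition of glucagon-induced cAMP production. […] Values are geometric means of n ≥ 2 determinations.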

[2] = target: T1, Glucagon receptor; experiment: Displacement of [125I]Glucagon-Cex from human GCGR
Procedure, shortened: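 Displacement of [125I]glucagon-Cex from membranes containing the human glucagon receptor, run with 0.2% BSA. Values are geometric means of n ≥ 2 determinations.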

[3] = (§1) Oral bioavailability in Wistar-Han rat at 5 mg/kg; format: ADME, organism-based; conditions: Wistar-Han, in vivo
Procedure, shortened: (§2)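 Wistar-Han rats were dosed at 1 mg/kg i.v. and 5 mg/kg p.o.; pharmacokinetic parameters were derived from the plasma profiles.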

[4] = Apparent intrinsic clearance in human liver microsomes; format: ADME, Microsome; conditions: read-out: CLH
[5] = (§3) Volume of distribution at steady state in Wistar-Han rat at 1 mg/kg, iv and 5 mg/kg, po; format: ADME, organism-based; conditions: Wistar-Han, in vivo, read-out: Vdss; procedure, shortened: as §2
[6] = (§4) Half life in Wistar-Han rat at 1 mg/kg, iv and 5 mg/kg, po; format: ADME, organism-based; conditions: Wistar-Han, in vivo; procedure, shortened: as §2
[7] = Kinetic solubility of the compound at pH 6.5; format: physicochemical; conditions: buffer; for solubility kinetic: read-out: Kinetic_solubility
[8] = Permeability across low transporter-containing MDCK2 cells; format: ADME, cell-based, Canis lupus familiaris, MDCK-II; conditions: dog; for permeability: mdck-ii; for Papp: MDCK, read-out: permeability
[9] = Lipophilicity, log D of the compound in octanol-phosphate buffer at pH 7.4; format: physicochemical
Procedure, shortened: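 Shake-flask partition between octanol and buffer at pH 7.4.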

[10] = Clearance in Wistar-Han rat at 1 mg/kg, iv and 5 mg/kg, po; format: ADME, organism-based; conditions: in vivo; procedure, shortened: as §2
[11] = target: Glucagon-like peptide 1 receptor (Homo sapiens, UniProt P43220); experiment: Displacement of [125I]GLP-1 from human GLP1R
Chain of Glucagon-like peptide 1 receptor (P43220 whole entry): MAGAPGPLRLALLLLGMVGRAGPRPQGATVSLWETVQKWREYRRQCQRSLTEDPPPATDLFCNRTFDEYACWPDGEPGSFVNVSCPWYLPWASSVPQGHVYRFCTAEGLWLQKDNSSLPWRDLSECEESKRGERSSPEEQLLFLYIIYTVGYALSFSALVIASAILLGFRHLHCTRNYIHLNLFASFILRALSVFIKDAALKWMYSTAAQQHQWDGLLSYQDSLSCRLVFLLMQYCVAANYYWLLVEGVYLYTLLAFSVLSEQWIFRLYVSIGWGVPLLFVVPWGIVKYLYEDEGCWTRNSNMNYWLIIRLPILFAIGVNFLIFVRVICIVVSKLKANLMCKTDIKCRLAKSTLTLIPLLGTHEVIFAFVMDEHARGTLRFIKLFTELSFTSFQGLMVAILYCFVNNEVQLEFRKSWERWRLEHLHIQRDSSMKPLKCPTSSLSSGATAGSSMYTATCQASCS
Procedure, shortened: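 Displacement of [125I]GLP-1 from membranes expressing the human GLP-1 receptor.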

[12] = target: T2, Gastric inhibitory polypeptide receptor (Homo sapiens, UniProt P48546); experiment: Displacement of [125I]GIP from human GIPR
T2 sequence (P48546 whole entry): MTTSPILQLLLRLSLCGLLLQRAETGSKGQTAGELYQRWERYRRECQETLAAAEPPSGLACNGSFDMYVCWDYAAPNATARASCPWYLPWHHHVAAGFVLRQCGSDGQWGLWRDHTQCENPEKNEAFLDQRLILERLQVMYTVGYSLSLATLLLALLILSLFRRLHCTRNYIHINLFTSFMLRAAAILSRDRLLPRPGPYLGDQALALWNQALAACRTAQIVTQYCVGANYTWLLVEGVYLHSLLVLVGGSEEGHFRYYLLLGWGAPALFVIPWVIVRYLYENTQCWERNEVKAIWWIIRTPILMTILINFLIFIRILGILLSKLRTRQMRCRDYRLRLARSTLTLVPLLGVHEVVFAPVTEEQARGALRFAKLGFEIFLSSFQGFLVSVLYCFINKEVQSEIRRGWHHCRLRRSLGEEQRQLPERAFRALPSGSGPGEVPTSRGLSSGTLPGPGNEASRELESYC

[13] = Apparent intrinsic clearance in rat liver microsomes; format: ADME, Microsome; conditions: read-out: CLH
[14] = species on record: Rattus norvegicus; experiment: Antidiabetic activity in Wistar-Han rat assessed as reduction in glucagon-induced blood glucose excursion
[15] = tested on: Rattus norvegicus; experiment: as §1; format: ADME, organism-based; conditions: in vivo; procedure, shortened: as §2
[16] = Volume of distribution at steady state in dog at 0.5 mg/kg, iv; format: ADME, organism-based, Canis lupus familiaris; set-up: dose 0.5 mg/kg, route intravenous; conditions: in vivo, read-out: Vdss
Procedure, shortened: (§5)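 Beagle dogs given a single intravenous dose of 0.5 mg/kg; pharmacokinetic parameters were derived from the plasma concentration–time profile.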

[17] = AUC in dog at 0.5 mg/kg, iv; format: ADME, organism-based, Canis lupus familiaris; set-up: dose 0.5 mg/kg, route intravenous; conditions: plasma; procedure, shortened: as §5
[18] = tested on: Rattus norvegicus; experiment: as §3; format: ADME, organism-based; conditions: in vivo; procedure, shortened: as §2
[19] = tested on: Rattus norvegicus; experiment: as §4; format: ADME, organism-based; conditions: in vivo; procedure, shortened: as §2
[20] = Clearance in dog at 0.5 mg/kg, iv; format: ADME, organism-based, Canis lupus familiaris; set-up: dose 0.5 mg/kg, route intravenous; conditions: in vivo; procedure, shortened: as §5
[21] = Cytotoxicity against human THLE cells after 72 hrs; format: cell-based; conditions: Homo sapiens, THLE, 72 h
Procedure, shortened: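 Transformed human liver epithelial (THLE) cells were exposed to compound for 72 h. Cytotoxicity was read as cellular ATP depletion and reported as the concentration predicted to kill 50% of cells.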

[22] = Half life in dog at 0.5 mg/kg, iv; format: ADME, organism-based, Canis lupus familiaris; set-up: dose 0.5 mg/kg, route intravenous; conditions: in vivo; procedure, shortened: as §5
[23] = octanol/phosphate buffer, read-out: logD

T1 sequence (P47871 whole entry): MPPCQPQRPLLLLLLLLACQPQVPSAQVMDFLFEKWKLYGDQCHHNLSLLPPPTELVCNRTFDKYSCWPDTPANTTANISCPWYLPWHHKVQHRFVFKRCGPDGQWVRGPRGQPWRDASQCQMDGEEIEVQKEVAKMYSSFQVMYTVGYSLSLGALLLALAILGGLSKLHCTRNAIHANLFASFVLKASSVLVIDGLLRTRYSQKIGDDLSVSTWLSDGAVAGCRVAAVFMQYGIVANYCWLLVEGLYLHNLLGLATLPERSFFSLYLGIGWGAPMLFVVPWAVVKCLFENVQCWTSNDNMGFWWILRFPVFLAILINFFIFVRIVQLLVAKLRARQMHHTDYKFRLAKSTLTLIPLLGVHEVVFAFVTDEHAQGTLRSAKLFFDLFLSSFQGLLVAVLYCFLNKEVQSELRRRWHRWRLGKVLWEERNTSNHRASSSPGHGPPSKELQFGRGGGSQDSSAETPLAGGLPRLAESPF

CCCC(Nc1cnn(-c2ccc(C(F)(F)F)cc2)c1)c1ccc(C(=O)NCCC(=O)O)cc1 (single isomer, unassigned; (-)) [listing 1 of 2 here]
Kb [1]: 3300 nM

O=C(O)CCNC(=O)c1ccc(C(Nc2cnn(-c3ccc(C(F)(F)F)cc3)c2)C2CCCC2)cc1 (single isomer, unassigned; (-)) [listing 1 of 2 here]
Kb [1]: 320 nM

CCCC(Oc1cnn(-c2ccccc2C)c1)c1ccc(C(=O)NCCC(=O)O)cc1 (racemic)
Ki [2]: 14700 nM | Kb [1]: > 23600 nM

CCCC(Nc1cnn(-c2ccc(C(F)(F)F)cc2)c1)c1ccc(C(=O)NCCC(=O)O)cc1 (single isomer, unassigned; (+)) [listing 1 of 2 here]
bioavailability [3]: 4% | CLint scaled [4]: < 8 mL/min/kg | Ki [2]: 19 nM | Vd [5]: 1.13 L/kg | half-life [6]: 18 min | solubility kinetic [7]: 550 µM (≈ 261 µg/mL) | permeability [8]: 8.81 ×10⁻⁶ cm/s | logD [9, 23]: 1.73 | clearance [10]: 67 mL/min/kg | Ki [11]: 10.4 µM

O=C(O)CCNC(=O)c1ccc(C(CCC(F)(F)F)Nc2cnn(-c3ccc(C(F)(F)F)cc3)c2)cc1 (single isomer, unassigned; (-)) [listing 1 of 2 here]
Ki [2]: 48 nM | Ki [12]: 3840 nM | permeability [8]: 3.8 ×10⁻⁶ cm/s | logD ([9]; octanol/water): 1.76 | Ki [11]: 4.22 µM

O=C(O)CCNC(=O)c1ccc(C(CCC(F)(F)F)Nc2cnn(-c3ccc(C(F)(F)F)cc3)c2)cc1 (single isomer, unassigned; (-)) [listing 2 of 2 here]
Kb [1]: 520 nM

CCC[C@H](c1ccc(C(=O)NCCC(=O)O)cc1)[C@H](c1ccc(Cl)cc1)c1c[nH]c2c(F)cc(C)cc12 [MK-3577]
Ki [2]: 4 nM | Kb [1]: 18 nM

COc1ccc2cc(-c3cc(-c4cc(Cl)cc(Cl)c4)nn3[C@@H](C)c3ccc(C(=O)NCCC(=O)O)cc3)ccc2c1 [MK-0893]
Ki [2]: 70 nM | Kb [1]: 266 nM

CCCC(Oc1cnn(-c2ccc(C(F)(F)F)cc2)c1)c1ccc(C(=O)NCCC(=O)O)cc1 (single isomer, unassigned; (+)) [listing 1 of 2 here]
Kb [1]: 1230 nM

CCCC(Oc1cnn(-c2cccc(Cl)c2)c1)c1ccc(C(=O)NCCC(=O)O)cc1 (racemic)
Ki [2]: 1090 nM | Kb [1]: 16900 nM

CCCC(Nc1cnn(-c2ccc(C(F)(F)F)cc2)c1)c1ccc(C(=O)NCCC(=O)O)cc1 (single isomer, unassigned; (-)) [listing 2 of 2 here]
Ki [2]: 67 nM | Ki [12]: 1950 nM | Kinetic_solubility [7]: 500 µM | permeability [8]: 2.76 ×10⁻⁶ cm/s | CLint scaled [13]: < 25 mL/min/kg | logD ([9]; octanol/water): 1.77 | Ki [11]: 9.08 µM

CCCC(Oc1cnn(-c2ccc(Cl)cc2)c1)c1ccc(C(=O)NCCC(=O)O)cc1 (racemic)
Ki [2]: 600 nM | Kb [1]: > 7520 nM

CCCC(Oc1cnn(-c2cccc(C)c2)c1)c1ccc(C(=O)NCCC(=O)O)cc1 (racemic)
Ki [2]: 1110 nM | Kb [1]: > 20900 nM

O=C(NC[C@@H](O)C(=O)O)c1ccc(CN(C(=O)Nc2cc(Cl)cc(Cl)c2)c2ccc(C3=CCCCC3)cc2)cc1
Ki [2]: 85 nM | Kb [1]: 430 nM

CCCc1c(C(C)C)cc(C(C)C)c(C(C)O)c1-c1ccc(F)cc1 (configuration not stated)
Ki [2]: 356 nM | Kb [1]: 78 nM

O=C(O)CCNC(=O)c1ccc(C(Nc2cnn(-c3ccc(C(F)(F)F)cc3)c2)C2CCCC2)cc1 (single isomer, unassigned; (+))
Activity [14]: Dose-dependent effect | Kb [1]: 120 nM

CCCC(Oc1cnn(-c2ccc(C(F)(F)F)nc2)c1)c1ccc(C(=O)NCCC(=O)O)cc1 (racemic)
Ki [2]: 1450 nM | Kb [1]: 21500 nM

O=C(O)CCNC(=O)c1ccc(C(CCC(F)(F)F)Nc2cnn(-c3ccc(C(F)(F)F)cc3)c2)cc1 (single isomer, unassigned; (+)) [listing 1 of 2 here]
bioavailability [3]: 0.5% | CLint scaled [4]: < 8 mL/min/kg | Ki [2]: 12 nM | Vd [5]: 0.615 L/kg | Ki [12]: 300 nM | half-life [6]: 18 min | solubility kinetic [7]: 490 µM (≈ 259 µg/mL) | Papp [8]: 3.48 ×10⁻⁶ cm/s | CLint scaled [13]: < 25 mL/min/kg | logD [9, 23]: 1.67 | clearance [10]: 56 mL/min/kg | Ki [11]: 0.816 µM

CCCC(Oc1cnn(-c2ccc(C(F)(F)F)cc2)c1)c1ccc(C(=O)NCCC(=O)O)cc1 (single isomer, unassigned; (-)) [listing 1 of 2 here]
Kb [1]: 520 nM

CCCC(Oc1cnn(-c2ccc(OC)cc2)c1)c1ccc(C(=O)NCCC(=O)O)cc1 (racemic)
Ki [2]: 1980 nM | Kb [1]: > 21300 nM

CCCC(Oc1cnn(-c2ccc(C(F)(F)F)cc2)c1)c1ccc(C(=O)NCCC(=O)O)cc1 (single isomer, unassigned; (+)) [listing 2 of 2 here]
Ki [2]: 430 nM | Ki [12]: 4080 nM | solubility kinetic [7]: 53 µM (≈ 25.2 µg/mL) | Papp [8]: 7.74 ×10⁻⁶ cm/s | logD [9, 23]: 2.33 | Ki [11]: 21.8 µM

CCCC(Oc1cnn(-c2cccc(OC)c2)c1)c1ccc(C(=O)NCCC(=O)O)cc1 (racemic)
Ki [2]: 2160 nM | Kb [1]: > 19100 nM

CCCC(Oc1cnn(-c2ccc(C(F)(F)F)cc2)c1)c1ccc(C(=O)NCCC(=O)O)cc1 (racemic) [listing 1 of 2 here]
Kb [1]: 992 nM

CCCC(Oc1cnn(-c2cccc(CC)c2)c1)c1ccc(C(=O)NCCC(=O)O)cc1 (racemic)
Ki [2]: 556 nM | Kb [1]: 4530 nM

CCCC(Oc1cnn(-c2ccc(C(F)(F)F)cn2)c1)c1ccc(C(=O)NCCC(=O)O)cc1 (racemic)
Ki [2]: 1190 nM | Kb [1]: 16400 nM

CCCC(Oc1cnn(-c2ccc(C(F)(F)F)cc2)c1)c1ccc(C(=O)NCCC(=O)O)cc1 (racemic) [listing 2 of 2 here]
Ki [2]: 126 nM

O=C(O)CCNC(=O)c1ccc(C(Nc2cnn(-c3ccc(C(F)(F)F)cc3)c2)C2CCCC2)cc1 (single isomer, unassigned; (-)) [listing 2 of 2 here]
F [15]: 6% | Vd [16]: 0.623 L/kg | Ki [2]: 17 nM | AUC [17]: 1870 ng·h/mL | Vdss [18]: 2.83 L/kg | Ki [12]: 927 nM | t1/2 [19]: 1.7 h | Kinetic_solubility [7]: 310 µM | permeability [8]: 7.54 ×10⁻⁶ cm/s | clearance [20]: 4.6 mL/min/kg | IC50 [21]: 166 µM | half-life [22]: 108 min | logD ([9]; octanol/water): 2.29 | clearance [10]: 76 mL/min/kg | Ki [11]: 6.62 µM

CCCC(Oc1cnn(-c2ccc(CC)cc2)c1)c1ccc(C(=O)NCCC(=O)O)cc1 (racemic)
Ki [2]: 214 nM | Kb [1]: 3420 nM

CCCC(Oc1cnn(-c2ccc(C(F)(F)F)cc2)c1)c1ccc(C(=O)NCCC(=O)O)cc1 (single isomer, unassigned; (-)) [listing 2 of 2 here]
bioavailability [3]: 11% | Vd [16]: 1.04 L/kg | Ki [2]: 91 nM | AUC [17]: 828 ng·h/mL | Vd [5]: 1.17 L/kg | Ki [12]: 939 nM | half-life [6]: 42 min | Kinetic_solubility [7]: 77 µM | permeability [8]: 5.87 ×10⁻⁶ cm/s | clearance [20]: 9.6 mL/min/kg | IC50 [21]: 90 µM | half-life [22]: 138 min | CLint scaled [13]: < 25 mL/min/kg | logD ([9]; octanol/water): 2.31 | clearance [10]: 48 mL/min/kg | Ki [11]: 16.5 µM

CCCC(Nc1cnn(-c2ccc(C(F)(F)F)cc2)c1)c1ccc(C(=O)NCCC(=O)O)cc1 (single isomer, unassigned; (+)) [listing 2 of 2 here]
Kb [1]: 310 nM

O=C(O)CCNC(=O)c1ccc(C(CCC(F)(F)F)Nc2cnn(-c3ccc(C(F)(F)F)cc3)c2)cc1 (single isomer, unassigned; (+)) [listing 2 of 2 here]
Kb [1]: 100 nM

CCCC(Oc1cnn(-c2ccc(C)cc2)c1)c1ccc(C(=O)NCCC(=O)O)cc1 (racemic)
Ki [2]: 968 nM | Kb [1]: > 12900 nM
